The IC50 is the midpoint of a concentration-inhibition curve.

Assay [1] deals with HCC2429. Briefly: Induction of cell differentiation in human HCC2429 cells assessed as c-fos mRNA level at 250 nM for 5 days in presence of JQ1 by qRT-PCR analysis. The assay is classed as functional, cell-based. Particulars: time 5.0 day. A digest of the protocol: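 HCC2429 cells given 250 nM, 50 nM JQ1, or the combination for 5 days. KRT10, KRT14, TGM1 and c-fos mRNA by qRT-PCR. Mean ± SEM of three independent experiments.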
On the technique in general: Real-time PCR tracks product formation cycle by cycle.

In assay [2] the test system is HCC2429. Briefly: Induction of apoptosis in human HCC2429 cells assessed as cleaved caspase-3 expression at 0.5 microM incubated for 48 hrs by immunoblot analysis. The assay is classed as functional, cell-based. A digest of the protocol:
(§1)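 HCC2429 cells given 0.5 or 1 µM for 24, 48 and 72 h. Cleaved caspase-3 detected by immunoblot.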
(In general: A western blot detects proteins with antibodies after separation by electrophoresis.)

The subject of assay [3] is HCC2429. Briefly: Antiproliferative activity against human HCC2429 cells for 72 hrs incubation measured by Celltiter Glo Cell Viability assay. The class given is functional, cell-based. Particulars: HCC2429, 72 h. A digest of the protocol: (§2)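 Cells exposed to inhibitor over 10 nM–25 µM for 72 h; viability read by CellTiter Glo luminescence. IC50 taken from dose-response curve fit. Mean ± SD of three technical replicates.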
A general note: Cellular ATP, detected with luciferase, serves as a proxy for viable cell number.

In assay [4] the test system is HCC2429. Kind of assay: Downregulation of TP63 mRNA level in human HCC2429 cells for 48 hrs treatment by qRT-PCR analysis. The class given is functional, cell-based. A digest of the protocol: (§3)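 HCC2429 cells treated at indicated concentrations for 48 h. MYC, CCAT1 and TP63 mRNA measured by quantitative RT-PCR.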
The test system of assay [5] is HCC2429. Briefly: Induction of cell cycle arrest in human HCC2429 cells assessed as G1 cell cycle arrest at 0.5 microM incubated for 24 hrs by flow cytometry analysis. The class given is functional, cell-based. A digest of the protocol:
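HCC2429 cells exposed to 0.5 or 1 µM for 24, 48 and 72 h, then analysed by flow cytometry. Mean ± SEM, three independent experiments.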

For assay [6], the system named is HCC2429. Briefly: Inhibition of p300/CBP in human HCC2429 cells assessed as H3K27ac protein acetylation at 1 microM for 3 days by immunofluorescence analysis. To be noted: time 3.0 day. The assay is classed as cell-based. A digest of the protocol:
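HCC2429 cells treated 3 days with 1 µM or DMSO. H3K27ac, BRD4-NUT and wild-type BRD4 imaged by immunofluorescence.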

Assay [7] concerns HCC2429. Briefly: Induction of apoptosis in human HCC2429 cells assessed as cleaved caspase-3 expression at 0.5 microM incubated for 72 hrs by immunoblot analysis. The class given is functional, cell-based. A digest of the protocol: as §1
The subject of assay [8] is HCC2429. Briefly: Induction of squamous differentiation in human HCC2429 cells assessed as accumulation of pan-keratin in cytoplasm at 0.5 microM for 5 days by immunofluorescence staining method. To be noted: time 5.0 day. The assay is classed as functional, cell-based. A digest of the protocol:
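HCC2429 cells exposed 5 days to 0.5 µM. Cytokeratin detected by immunofluorescence.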

In assay [9] the test system is PER-403. Briefly: Induction of squamous differentiation in human PER-403 cells assessed as change in cell phenotype at 0.5 microM for 5 days by immunofluorescence staining method. The class given is functional, cell-based. To be noted: time 5.0 day.
The nature of assay [10]: Antiproliferative activity against human 00-143 cells for 72 hrs incubation measured by Celltiter Glo Cell Viability assay. Particulars: 00-143, 72 h. The class given is functional, cell-based. A digest of the protocol: as §2
Assay [11] concerns HCC2429. Kind of assay: Induction of cell differentiation in human HCC2429 cells assessed as increase in c-fos mRNA level at 0.5 microM for 5 days by qRT-PCR analysis.
Assay [12] has as its system HCC2429. Kind of assay: Induction of apoptosis in human HCC2429 cells assessed as cleaved caspase-3 expression at 250 nM incubated for 72 hrs in presence of JQ1 by immunoblot analysis. The class given is functional, cell-based. A digest of the protocol:
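HCC2429 cells treated 72 h with 250 nM alone, 50 nM JQ1 alone, or both combined. Cleaved caspase-3 detected by immunoblot.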

In assay [13] the test system is HCC2429. Briefly: Induction of squamous differentiation in human HCC2429 cells assessed as flattening of cells at 0.5 microM for 5 days by immunofluorescence staining method. To be noted: time 5.0 day. The class given is functional, cell-based.
The subject of assay [14] is HCC2429. Kind of assay: Inhibition of p300/CBP in human HCC2429 cells assessed as BRD4-NUT level at MYC promoter and TP63 enhancer region with 1 microM for 3 days by ChIP analysis. The class given is cell-based. To be noted: time 3.0 day. A digest of the protocol:
(§4)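 HCC2429 cells held 3 days at 1 µM or DMSO. Chromatin precipitated with H3K27ac, NUT or normal rabbit IgG antibodies. MYC promoter and TP63 enhancer quantified by qPCR as fold enrichment over IgG. Mean ± SEM, four independent experiments.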

The test system of assay [15] is HCC2429. Briefly: Inhibition of p300/CBP in human HCC2429 cells assessed as H3K27ac protein acetylation at MYC promoter and TP63 enhancer region with 1 microM for 3 days by ChIP analysis. The class given is cell-based. To be noted: time 3.0 day. A digest of the protocol:
as §4

Assay [16] relates to HCC2429. Kind of assay: Downregulation of MYC protein level in human HCC2429 cells for 48 hrs treatment by qRT-PCR analysis. The assay is classed as functional, cell-based. To be noted: in the assay text read “immunoblot analysis” for “qRT-PCR analysis”. A digest of the protocol:
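HCC2429 cells treated at indicated concentrations for 48 h. MYC and H3K27ac protein assessed by immunoblot.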

For assay [17], the system named is TC-797. Kind of assay: Induction of squamous differentiation in human TC-797 cells assessed as change in cell phenotype at 0.5 microM for 5 days by immunofluorescence staining method. The assay is classed as functional, cell-based. To be noted: time 5.0 day.
For assay [18], the system named is HCC2429. Briefly: Downregulation of MYC mRNA level in human HCC2429 cells for 48 hrs treatment by qRT-PCR analysis. The assay is classed as functional, cell-based. A digest of the protocol:
as §3

Assay [19] concerns Ty-82. Briefly: Antiproliferative activity against human Ty-82 cells for 72 hrs incubation measured by Celltiter Glo Cell Viability assay. The assay is classed as functional, cell-based. To be noted: TY82, 72 h. A digest of the protocol:
as §2

Assay [20] deals with HCC2429. Briefly: Downregulation of CCAT1 mRNA level in human HCC2429 cells for 48 hrs treatment by qRT-PCR analysis. The assay is classed as functional, cell-based. A digest of the protocol:
as §3

In assay [21] the test system is HCC2429. Kind of assay: Induction of cell differentiation in human HCC2429 cells assessed as increase in involucrin-protein level at 0.5 microM for 5 days by immunoblot analysis.
The test system of assay [22] is HCC2429. Briefly: Inhibition of colony formation in human HCC2429 cells assessed as inhibition in colony formation at 250 nM incubated for 72 hrs in presence of JQ1 by crystal violet staining based assay. The assay is classed as functional, cell-based. A digest of the protocol: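 HCC2429 cells incubated 72 h with 250 nM, 50 nM JQ1, or both. Colony formation then scored.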

Active and inactive are the calls of the source. The rule behind the calls is not given here.

Turning to `CNC(=O)Nc1ccc2c(c1)CC[C@@]21OC(=O)N(CC(=O)N(Cc2ccc(F)cc2)[C@@H](C)C(F)(F)F)C1=O` [A-485], the result in assay [1], in [2], in [4], in assay [5], in assay [7] and in assay [8] was Active. The outcome in assay [9], in [11], in assay [12], in [13], in assay [16] and in assay [17] was Active. Besides, the result in [18], in [20] and in assay [21] was Active. The IC50 turned out to be 750 nM in assay [3], 980 nM in [10] and 210 nM in assay [19]. Also, the inhibition entry in assay [6], in [14], in [15] and in [22] was “Active” in each case.
